Reference: ChEMBL document CHEMBL4177680, “Discovery of a Potent, Selective T-type Calcium Channel Blocker as a Drug Candidate for the Treatment of Generalized Epilepsies” (J Med Chem, 2017)
One block for each compound: values may come before it.

Assays:
Salmonella typhimurium [1] = test: Mutagenicity in Salmonella typhimurium TA100 assessed as increase in number of revertants in presence of rat liver S9 fraction by Ames test relative to control; type: toxicity, organism-based; conditions: salmonella enterica subsp. enterica serovar typhimurium
Salmonella typhimurium [2] = test: Mutagenicity in Salmonella typhimurium TA98 assessed as increase in number of revertants in presence of rat liver S9 fraction by Ames test relative to control; type: toxicity, organism-based; conditions: salmonella enterica subsp. enterica serovar typhimurium
[3] = Drug metabolism in human plasma at 10 uM after 6 hrs by LC-MS/MS method; type: ADME, cell-free; conditions: read-out: Drug metabolism
[4] = Covalent protein binding in human liver microsomes at 10 uM after 1 hr in presence of NADPH regenerating system by liquid scintillation counting method; type: ADME, microsome
[5] = Intrinsic clearance in human liver microsomes assessed per mg of protein at 1 uM after 15 mins in presence of NADPH regenerating system by LC-MS/MS method; type: ADME, microsome; conditions: read-out: CLH
[6] = Free drug level in Wistar rat brain at 10 mg/kg administered via oral gavage measured after 1 hr by rapid equilibrium dialysis method; type: ADME, organism-based; conditions: in vivo
[7] = Clearance in NMRI mouse at 1 mg/kg, iv as slow bolus dose by LC-MS/MS method; type: ADME, organism-based; conditions: in vivo
Rattus norvegicus [8] = test: Unbound Cmax in spontaneously hypertensive Wistar-Kyoto rat at 30 mg/kg, po; type: ADME, organism-based; conditions: in vivo
Canis familiaris = test: Unbound Cmax in Beagle dog at 10 mg/kg, po; type: ADME, organism-based, Canis lupus familiaris; conditions: in vivo
[9] = Oral bioavailability in Wistar rat at 10 mg/kg administered via gavage by LC-MS/MS method; type: ADME, organism-based; conditions: in vivo
[10] = Intrinsic clearance in monkey liver microsomes assessed per mg of protein at 1 uM after 15 mins in presence of NADPH regenerating system by LC-MS/MS method; type: ADME, Macaca mulatta, microsome; conditions: rhesus monkey, read-out: CLH
[11] = Half life in Wistar rat at 1 mg/kg, iv administered via 5 mins infusion by LC-MS/MS method; type: ADME, organism-based; conditions: in vivo
[12] = Clearance in Wistar rat at 1 mg/kg, iv administered via 5 mins infusion by LC-MS/MS method; type: ADME, organism-based; conditions: in vivo
Rattus norvegicus [13] = test: Unbound Cmax in normotensive Wistar rat at 30 mg/kg, po; type: ADME, organism-based; conditions: in vivo
[14] = Clearance in cynomolgus monkey at 1 mg/kg, iv administered via 15 mins infusion by LC-MS/MS method; type: ADME, organism-based, Macaca fascicularis; conditions: in vivo
[15] = Intrinsic clearance in Wistar rat liver microsomes assessed per mg of protein at 1 uM after 15 mins in presence of NADPH regenerating system by LC-MS/MS method; type: ADME, microsome; conditions: read-out: CLH
Cavia porcellus = test: Unbound Cmax in Dunkin-Hartley guinea pig at 30 mg/kg, po; type: ADME, organism-based; conditions: in vivo
[16] = Clearance in Beagle dog at 1 mg/kg, iv administered via 15 mins infusion by LC-MS/MS method; type: ADME, organism-based, Canis lupus familiaris; conditions: in vivo
Cynomolgus monkey = test: Unbound Cmax in cynomolgus monkey at 1000 mg/kg, po; type: ADME, organism-based, Macaca fascicularis; conditions: in vivo
[17] = Fraction unbound in audiogenic seizure-sensitive juvenile DBA/2J mouse brain at 100 mg/kg administered via oral gavage measured at 3 hrs; type: ADME, organism-based; conditions: in vivo
[18] = Cmax in Wistar rat plasma at 10 mg/kg administered via oral gavage by LC-MS/MS method; type: ADME, organism-based; parameters: dose 10 mg/kg, route oral
[19] = Total drug level in Wistar rat brain at 10 mg/kg administered via oral gavage measured after 1 hr by LC-MS/MS method; type: ADME, organism-based; conditions: read-out: Drug uptake
[20] = Half life in human plasma at 10 uM by LC-MS/MS method; type: ADME, cell-free
[21] = Drug metabolism in rat plasma assessed as 3-amino-1-(3,4-difluorobenzyl)pyrazole formation at 10 uM by LC-MS/MS method; type: ADME, cell-free
[22] = Half life in rat plasma at 10 uM by LC-MS/MS method; type: ADME, cell-free
[23] = Drug metabolism in human plasma assessed as 3-amino-1-(3,4-difluorobenzyl)pyrazole formation at 10 uM by LC-MS/MS method; type: ADME, cell-free
[24] = Drug level in Wistar rat cerebrospinal fluid at 10 mg/kg administered via oral gavage measured after 1 hr by LC-MS/MS method; type: ADME, organism-based; conditions: read-out: Drug uptake
In short: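 Wistar rats given 10 mg/kg po and killed at 1 h. Brain, plasma and CSF concentrations measured; free brain and plasma levels reported from unbound fractions. Mean ± SD, n = 3.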

[25] = Chemical stability of the compound in amorphous form at room temperature; type: physicochemical
MDR1 [26] = test: Apparent permeability across basolateral to apical side in MDCK cells expressing MDR1 at 1 uM measured every 30 mins for 2 hrs; type: ADME, cell-based, Canis lupus familiaris; conditions: dog
MDR1 [27] = test: Apparent permeability across apical to basolateral side in MDCK cells expressing MDR1 at 1 uM measured every 30 mins for 2 hrs; type: ADME, cell-based, Canis lupus familiaris; conditions: dog
[28] = Drug level in rat plasma treated with N-(1-(3,4-Difluorobenzyl)-1H-pyrazol-3-yl)-2-(1H-indol-5-yl)acetamide at 10 uM by LC-MS/MS method; type: ADME, cell-free
[29] = Drug level in human plasma treated with N-(1-(3,4-Difluorobenzyl)-1H-pyrazol-3-yl)-2-(1H-indol-5-yl)acetamide at 10 uM by LC-MS/MS method; type: ADME, cell-free
[30] = Fraction unbound in Wistar rat plasma at 10 mg/kg administered via oral gavage measured after 1 hr by rapid equilibrium dialysis method; type: ADME, organism-based; conditions: in vivo

SMILES: Nc1ccn(CC2CCC(F)(F)CO2)n1 (stereo in doubt; 14b)
fold change (FC) (Salmonella typhimurium [1]): 2.5 | fold change (FC) (Salmonella typhimurium [2]): 1.1

SMILES: N#Cc1ccc(Cn2ccc(N)n2)nc1
fold change (FC) (Salmonella typhimurium [1]): 1.3 | fold change (FC) (Salmonella typhimurium [2]): 1

SMILES: Nc1ccn(Cc2ccc(F)cc2)n1
fold change (FC) (Salmonella typhimurium [1]): 10.2 | fold change (FC) (Salmonella typhimurium [2]): 4.1

SMILES: Nc1ccn(CC2CCC(F)(F)CO2)n1 (stereo in doubt; 14a)
fold change (FC) (Salmonella typhimurium [1]): 1.3 | fold change (FC) (Salmonella typhimurium [2]): 1.4

SMILES: N#Cc1ccc(Cn2ccc(N)n2)cc1F
fold change (FC) (Salmonella typhimurium [1]): 2.2 | fold change (FC) (Salmonella typhimurium [2]): 1.2

SMILES: COc1ccc(Cn2ccc(N)n2)cc1
fold change (FC) (Salmonella typhimurium [1]): 20.8 | fold change (FC) (Salmonella typhimurium [2]): 8

SMILES: Nc1cnn(Cc2ccc(F)c(F)c2)n1
fold change (FC) (Salmonella typhimurium [1]): 3.3 | fold change (FC) (Salmonella typhimurium [2]): 1.3

SMILES: Nc1ccn(Cc2ccccc2)n1
fold change (FC) (Salmonella typhimurium [1]): 30.3 | fold change (FC) (Salmonella typhimurium [2]): 15.3

SMILES: Cc1ccc(Cn2ccc(N)n2)cc1
fold change (FC) (Salmonella typhimurium [1]): 19.8 | fold change (FC) (Salmonella typhimurium [2]): 15.1

SMILES: Nc1nc(Cc2ccc(F)c(F)c2)cs1
fold change (FC) (Salmonella typhimurium [1]): 1.1 | fold change (FC) (Salmonella typhimurium [2]): 2.7

SMILES: N#Cc1cc(Cn2ccc(N)n2)ccc1F
fold change (FC) (Salmonella typhimurium [1]): 1.5 | fold change (FC) (Salmonella typhimurium [2]): 1.5

SMILES: N#Cc1ccc(Cn2ccc(N)n2)cc1
fold change (FC) (Salmonella typhimurium [1]): 1.1 | fold change (FC) (Salmonella typhimurium [2]): 1.5

SMILES: N#Cc1cn(Cc2ccc(F)c(F)c2)nc1N
fold change (FC) (Salmonella typhimurium [1]): 1.1 | fold change (FC) (Salmonella typhimurium [2]): 1.1

SMILES: Nc1ncn(Cc2ccc(F)c(F)c2)n1
fold change (FC) (Salmonella typhimurium [1]): 1.1 | fold change (FC) (Salmonella typhimurium [2]): 1.1

SMILES: N#Cc1nc(Cn2ccc(N)n2)ccc1F
fold change (FC) (Salmonella typhimurium [1]): 1.4 | fold change (FC) (Salmonella typhimurium [2]): 1.2

Continued, in another order:

metabolised at 6 h, 10 µM [3]: < 1%
SMILES: COc1ccc(C2(C(=O)Nc3ccn(Cc4ccccc4)n3)CC2)cc1

PB [4]: 72 pmol/mg/h
SMILES: [3H]c1cc(NC(=O)Cc2ccc(C3(C(F)(F)F)CC3)cc2)nn1Cc1ccc(C#N)cn1

metabolised at 6 h, 10 µM [3]: 7%
SMILES: CC(C(=O)Nc1ccn(Cc2ccc(F)cc2)n1)c1ccc(N(C)C)cc1 (racemic)

microsomal CLint at […], 1 µM [5]: 6 µL/min/mg | Drug uptake(free) [6]: 6.1 nM
SMILES: CC(C)(C)c1ccc(CC(=O)Nc2ccn(Cc3ccc(C#N)cn3)n2)cc1

metabolised at 6 h, 10 µM [3]: 4%
SMILES: CC(C)c1ccc(CC(=O)Nc2ccn(Cc3ccccc3)n2)cc1

clearance [7]: 13 mL/min/kg | fCmax (Rattus norvegicus [8]): 90 nM | fCmax (Canis familiaris): 140 nM | bioavailability [9]: 75% | microsomal CLint at […], 1 µM [10]: 9 µL/min/mg | half-life [11]: 2.5 h | clearance [12]: 24 mL/min/kg | fCmax (Rattus norvegicus [13]): 190 nM | microsomal CLint at […], 1 µM [5]: 24 µL/min/mg | clearance at […] [14]: 5.5 mL/min/kg | microsomal CLint at […], 1 µM [15]: 59 µL/min/mg | fCmax (Cavia porcellus): 140 nM | clearance at […] [16]: 0.9 mL/min/kg | fCmax (Cynomolgus monkey): 160 nM | Drug uptake(free) [6]: 29 nM | Cmax [18]: 1900 nM
SMILES: N#Cc1ccc(Cn2ccc(NC(=O)Cc3ccc(C4(C(F)(F)F)CC4)cc3)n2)nc1 [APINOCALTAMIDE]
Drug uptake(free) [17]: 244 nM

clearance [12]: > 100 mL/min/kg | microsomal CLint at […], 1 µM [5]: 43 µL/min/mg | microsomal CLint at […], 1 µM [15]: > 500 µL/min/mg
SMILES: CC(C)c1ccc(CC(=O)Nc2ccn(CC3CCC(F)(F)CO3)n2)cc1 (stereo in doubt; 15a)

concentration at 1 h [19]: 4680 nM | half-life at 10 µM [20]: 2 h | Drug metabolism [21]: Metabolite_Detected | half-life at 10 µM [22]: 5 h | Drug metabolism [23]: Metabolite_Detected | Drug uptake(free) [6]: 52 nM | concentration at 1 h [24]: 164 nM | Stability [25]: Unstable
SMILES: O=C(Cc1ccc2[nH]ccc2c1)Nc1ccn(Cc2ccc(F)c(F)c2)n1

Drug uptake(free) [6]: 2.4 nM
SMILES: CC(C)(C)c1ccc(CC(=O)Nc2ncn(Cc3ccc(F)c(F)c3)n2)cc1

concentration at 1 h [19]: 2990 nM | Drug uptake(free) [6]: 63 nM | concentration at 1 h [24]: 135 nM
SMILES: O=C(Cc1ccc(C2(F)COC2)cc1)Nc1ccn(Cc2ccc(F)c(F)c2)n1

Papp B→A at 2 h, 1 µM (MDR1 [26]): 59 ×10⁻⁶ cm/s | Papp A→B at 2 h, 1 µM (MDR1 [27]): 11 ×10⁻⁶ cm/s
SMILES: Cn1c(=O)oc2cc(CC(=O)Nc3ccn(Cc4ccc(F)c(F)c4)n3)ccc21

Drug uptake(free) [6]: 4.8 nM
SMILES: CCc1cc(CC(=O)Nc2ccn(Cc3ccc(C#N)cn3)n2)ccc1OCC(F)(F)F

Drug metabolism [28]: Metabolite_Detected | Drug metabolism [29]: Metabolite_Detected
SMILES: Nc1ccn(Cc2ccc(F)c(F)c2)n1
fold change (FC) (Salmonella typhimurium [1]): 1.2 | fold change (FC) (Salmonella typhimurium [2]): 2.7

Cp(f) [30]: 72 nM | Drug uptake(free) [6]: 51 nM | concentration at 1 h [24]: 92 nM
SMILES: Cn1ncc2cc(CC(=O)Nc3ccn(Cc4ccc(F)c(F)c4)n3)ccc21

Drug uptake(free) [6]: 63 nM
SMILES: Cn1ncc2cc(CC(=O)Nc3cnn(Cc4ccc(F)c(F)c4)n3)ccc21

concentration at 1 h [19]: 4110 nM | concentration at 1 h [24]: 50 nM | Stability [25]: Unstable
SMILES: O=C(Cc1ccc2cc[nH]c2c1)Nc1ccn(Cc2ccc(F)c(F)c2)n1
